Molecules are shown by their SMILES. Activity calls are given as the source filed them.

What is called IC50 is the concentration at which inhibition is half-maximal. For orientation: half-life means the time needed for the level to fall by half in the phase considered. High values mean slow loss, low ones fast loss. As a reminder, the inhibition is the relative decrease from the control value, in per cent. Low values mean little suppression, high ones strong suppression.

The target of data set [1] is Glutamate NMDA receptor; Grin1/Grin2b (Rattus norvegicus, UniProt P35439+Q00960). As to the kind of experiment: Inhibition of rat recombinant NR1/NR2B receptor expressed in Xenopus oocytes assessed as inhibition of glutamate and glycine-induced evoked current by two electrode voltage clamp method. The class given is cell-based, Oocyte. A general note: In two-electrode clamp one electrode senses voltage and the other passes current.

The target of data set [2] is T1, Adrenergic receptor alpha-1 (Rattus norvegicus, UniProt P15823+P23944+P43140).
T1 sequence (P15823 whole entry): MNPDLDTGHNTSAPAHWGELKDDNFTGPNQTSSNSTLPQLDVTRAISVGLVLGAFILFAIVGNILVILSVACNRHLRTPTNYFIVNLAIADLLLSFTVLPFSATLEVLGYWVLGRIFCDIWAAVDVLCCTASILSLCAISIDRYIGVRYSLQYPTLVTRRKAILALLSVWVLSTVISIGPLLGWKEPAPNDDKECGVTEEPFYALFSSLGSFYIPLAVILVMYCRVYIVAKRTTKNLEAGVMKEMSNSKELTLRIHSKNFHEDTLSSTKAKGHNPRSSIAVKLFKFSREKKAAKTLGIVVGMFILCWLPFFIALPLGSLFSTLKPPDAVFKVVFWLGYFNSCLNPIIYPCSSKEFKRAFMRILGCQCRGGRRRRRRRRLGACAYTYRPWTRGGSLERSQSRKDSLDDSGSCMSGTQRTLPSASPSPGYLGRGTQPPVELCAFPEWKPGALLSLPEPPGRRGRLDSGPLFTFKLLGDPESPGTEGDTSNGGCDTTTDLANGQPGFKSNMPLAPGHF
T1 sequence (P23944 whole entry): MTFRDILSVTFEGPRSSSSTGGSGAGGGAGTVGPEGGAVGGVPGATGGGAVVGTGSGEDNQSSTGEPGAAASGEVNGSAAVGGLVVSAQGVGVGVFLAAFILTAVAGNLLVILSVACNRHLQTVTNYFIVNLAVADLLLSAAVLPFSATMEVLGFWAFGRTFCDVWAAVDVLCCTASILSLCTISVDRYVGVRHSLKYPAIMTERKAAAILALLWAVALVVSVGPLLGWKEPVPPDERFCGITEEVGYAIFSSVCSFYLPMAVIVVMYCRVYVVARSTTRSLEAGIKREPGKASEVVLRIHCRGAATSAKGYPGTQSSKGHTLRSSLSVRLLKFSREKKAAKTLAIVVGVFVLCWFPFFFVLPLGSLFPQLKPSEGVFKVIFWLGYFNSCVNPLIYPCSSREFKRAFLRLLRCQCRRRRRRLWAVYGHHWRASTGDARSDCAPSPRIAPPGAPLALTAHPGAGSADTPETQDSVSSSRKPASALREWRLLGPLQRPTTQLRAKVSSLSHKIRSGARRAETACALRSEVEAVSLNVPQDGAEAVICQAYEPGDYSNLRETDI
T1 sequence (P43140 whole entry): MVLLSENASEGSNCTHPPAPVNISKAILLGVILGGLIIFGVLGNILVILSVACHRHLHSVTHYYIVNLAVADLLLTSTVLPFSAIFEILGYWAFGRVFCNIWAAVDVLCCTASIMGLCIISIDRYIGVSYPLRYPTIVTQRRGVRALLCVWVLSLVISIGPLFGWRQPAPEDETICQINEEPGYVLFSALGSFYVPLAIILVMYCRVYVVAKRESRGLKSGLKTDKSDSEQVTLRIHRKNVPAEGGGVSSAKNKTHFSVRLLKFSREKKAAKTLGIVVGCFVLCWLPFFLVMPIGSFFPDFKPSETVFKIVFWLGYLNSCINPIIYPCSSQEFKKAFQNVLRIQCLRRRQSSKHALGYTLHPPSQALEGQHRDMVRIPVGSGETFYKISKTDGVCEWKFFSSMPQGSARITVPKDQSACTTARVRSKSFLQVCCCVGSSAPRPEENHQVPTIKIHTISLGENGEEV
In words: Displacement of [3H]prazosin from alpha1 adrenergic receptor in rat brain. It counts as tissue-based. The procedure, abridged: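 Rat brain membranes; displacement of [3H]-prazosin at 4–6 concentrations, each point in duplicate. IC50 from displacement curves fitted by nonlinear least-squares regression.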
For orientation: In a radioligand displacement assay an active substance lowers the binding of a labelled ligand.

Data set [3] can be described thus: Half life in rat plasma at 4 mg/kg, iv administered as single dose by LC-MS/MS analysis. The class given is ADME, organism-based. Set-up: dose 4 mg/kg, route intravenous. The procedure, abridged: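 Rats, n = 3, fasted overnight and given a single 4 mg/kg iv bolus via the tail vein in 2% dimethyl acetamide/98% 5% hydroxypropyl cyclodextrin. Blood collected into K-EDTA from the orbital plexus at 5, 30, 120 and 240 min. Plasma extracted with cold acetonitrile and analyzed by LC-MS/MS in MRM mode against a standard curve.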

The target in data set [4] is Voltage-gated inwardly rectifying potassium channel KCNH2 (Homo sapiens, UniProt Q12809). As to the kind of experiment: Displacement of [3H]astemizole from human ERG expressed in HEK293 cells.
The test system of data set [5] is Rattus norvegicus. In words: Anticonvulsant activity in Sprague-Dawley rat assessed as inhibition of electroshock-induced tonic hind limb extension at 30 mg/kg, ip administered 30 mins before electroshock. The class given is functional, organism-based. More on the design: dose 30 mg/kg. The conditions noted are these: Hindlimb. The procedure, abridged: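 Male Sprague–Dawley rats, 100–125 g, with 1% lidocaine dropped into each conjunctiva before maximal electroshock. Compound given ip in DMSO 30 min before the stimulus. Tested on three consecutive days: untreated on days 1 and 3, compound on day 2. Duration of tonic hind limb extension scored visually. Vehicle served as negative control and carbamazepine 60 mg/kg as positive control. ANOVA with Bonferroni post hoc test.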

The test system of data set [6] is Glutamate receptor ionotropic, NMDA 2B (Rattus norvegicus), Q00960 [E201R]. In words: Inhibition of rat NR1/NR2B(E201R) mutant receptor expressed in Xenopus oocytes at 100 nM by two electrode voltage clamp method. The conditions noted are these: Oocyte. It counts as cell-based.
Data set [7] deals with Glutamate receptor ionotropic, NMDA 1 (Rattus norvegicus), P35439 [H134A]. In words: Inhibition of rat NR1(H134A)/NR2B mutant receptor expressed in Xenopus oocytes at 100 nM by two electrode voltage clamp method. It counts as cell-based. The conditions noted are these: Oocyte.
In data set [8] the target is Glutamate NMDA receptor; Grin1/Grin2b (Rattus norvegicus) (UniProt P35439+Q00960). As to the kind of experiment: Inhibition of rat wild type NR1/NR2B receptor expressed in Xenopus oocytes at 100 nM by two electrode voltage clamp method. The conditions noted are these: Oocyte. The class given is cell-based.
For data set [9], the system named is Mus musculus. As to the kind of experiment: Effect on motor coordination in mouse at 0.6 mg/kg, ip administered 20 mins prior to test after 5 days by rotarod test. The conditions noted are these: in vivo. It counts as ADME, organism-based. Set-up: dose 0.6 mg/kg, route intraperitoneal. The procedure, abridged:
(§1)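 Accelerating rotarod: starts at 5 rpm, then after 10 s ramps 5 to 35 rpm over 5 min; latency to fall recorded automatically. Four trials daily, 25 min apart, for 5 days. On day 5 mice randomised and dosed ip (25% DMSO/75% saline, 5 mL/kg) 20 min before the first trial. Tester blinded; ANOVA with Dunnett's post hoc.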
A general note: In the rotarod test animals must keep their balance on a rotating rod.

Data set [10] concerns Mus musculus. In words: Effect on motor coordination in mouse at 0.3 mg/kg, ip administered 20 mins prior to test after 5 days by rotarod test. It counts as ADME, organism-based. More on the design: dose 0.3 mg/kg, route intraperitoneal. The conditions noted are these: in vivo. The procedure, abridged: as §1
The test system of data set [11] is Rattus norvegicus. As to the kind of experiment: Effect on locomotor activity in Sprague-Dawley rat at 0.3 mg/kg, ip. It counts as functional. The note with it: route intraperitoneal. The procedure, abridged: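 Rats habituated to the test room at least 30 min, then basal horizontal activity recorded 1 h in photobeam activity chambers. Animals then dosed ip and returned to the chamber for 2 h. Vehicle group run each day. Compared with vehicle by ANOVA with Dunnett's post hoc.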

Chain of Voltage-gated inwardly rectifying potassium channel KCNH2 (Q12809 whole entry): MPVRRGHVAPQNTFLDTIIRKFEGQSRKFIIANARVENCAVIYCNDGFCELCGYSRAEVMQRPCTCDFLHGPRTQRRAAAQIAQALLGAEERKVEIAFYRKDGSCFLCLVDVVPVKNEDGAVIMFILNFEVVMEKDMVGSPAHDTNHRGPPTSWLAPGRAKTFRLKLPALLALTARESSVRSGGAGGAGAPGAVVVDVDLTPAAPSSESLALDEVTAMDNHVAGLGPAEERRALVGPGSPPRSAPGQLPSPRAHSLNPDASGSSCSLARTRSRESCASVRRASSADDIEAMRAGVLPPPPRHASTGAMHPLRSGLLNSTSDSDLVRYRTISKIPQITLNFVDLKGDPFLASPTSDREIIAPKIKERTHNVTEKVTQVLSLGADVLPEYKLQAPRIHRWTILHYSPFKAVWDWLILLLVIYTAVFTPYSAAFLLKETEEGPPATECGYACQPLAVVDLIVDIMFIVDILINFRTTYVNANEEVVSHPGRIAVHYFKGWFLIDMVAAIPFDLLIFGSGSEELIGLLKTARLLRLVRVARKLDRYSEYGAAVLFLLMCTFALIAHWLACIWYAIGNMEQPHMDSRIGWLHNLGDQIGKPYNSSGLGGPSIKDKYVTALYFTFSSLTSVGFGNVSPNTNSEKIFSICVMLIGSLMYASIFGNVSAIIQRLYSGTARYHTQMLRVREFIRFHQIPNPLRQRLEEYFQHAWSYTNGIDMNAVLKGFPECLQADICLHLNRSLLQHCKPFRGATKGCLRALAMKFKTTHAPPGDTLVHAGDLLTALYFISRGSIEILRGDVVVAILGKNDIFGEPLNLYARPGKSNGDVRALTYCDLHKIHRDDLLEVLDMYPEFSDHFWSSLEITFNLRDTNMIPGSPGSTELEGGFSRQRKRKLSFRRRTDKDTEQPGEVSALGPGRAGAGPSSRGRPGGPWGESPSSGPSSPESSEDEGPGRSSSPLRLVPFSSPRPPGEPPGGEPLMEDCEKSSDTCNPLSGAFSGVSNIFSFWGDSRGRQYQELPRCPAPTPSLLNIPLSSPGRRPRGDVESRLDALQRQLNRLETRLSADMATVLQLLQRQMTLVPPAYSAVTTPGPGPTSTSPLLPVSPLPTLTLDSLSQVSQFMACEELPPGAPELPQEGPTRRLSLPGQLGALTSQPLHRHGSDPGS

For `CS(=O)(=O)Nc1ccc(OC[C@@H](O)CN(CCc2ccc(Cl)c(Cl)c2)Cc2ccccc2O)cc1`, the IC50 was 662 nM in data set [1] and over 10000 nM in data set [2].
Regarding `CS(=O)(=O)Nc1ccc(OC[C@@H](O)CN(CCc2ccc(Cl)c(Cl)c2)Cc2cccc(O)c2)cc1`, the IC50 in data set [1] is 238 nM; in [2] it was over 10000 nM. In [3], this compound gave a half-life of 36 min.
With `CS(=O)(=O)Nc1ccc(OC[C@@H](O)CN(CCc2ccc(Cl)c(Cl)c2)Cc2ccccn2)cc1`, the IC50 in [1] was 2760 nM. Moreover, the half-life in data set [3] was 36 min.
Regarding `Cc1ccc(CCNC[C@H](O)COc2ccc(NS(C)(=O)=O)cc2)cc1C`, the IC50 in [1] came to 207 nM; in data set [4] it was 2400 nM; in [2], 2200 nM.
On the same counts, the results for `CS(=O)(=O)Nc1ccc(OC[C@@H](O)CNCCc2ccc(Cl)c(F)c2)cc1` are 68 nM, 1910 nM and over 10000 nM.
For the compound `CS(=O)(=O)Nc1ccc(OC[C@@H](O)CNCCc2ccc(Cl)cc2)cc1`, the results for the IC50 in data set [1] and in [2] were 101 nM and 9500 nM, respectively.
As to `CN(CCc1ccc(Cl)c(Cl)c1)CC(O)COc1ccc(NS(C)(=O)=O)cc1` (racemic), the result in [5] was Active. In addition, the inhibition in data set [6] worked out at 4.2%; in [7] it was 8.9%; in [8] it was 67.1%.
Turning to `CS(=O)(=O)Nc1ccc(OC[C@@H](O)CNCCc2ccc(F)c(F)c2)cc1`, the IC50 in [1] is 357 nM; in data set [4], 1630 nM; in data set [2], over 10000 nM.
Take `C[C@]12N[C@H](Cc3ccccc31)c1ccccc12` [DIZOCILPINE]: the Activity result in data set [9] is reported as “Toxic”; in data set [10], “Toxic”; in data set [11], 38233.
With `CN(CCc1ccc(Cl)c(Cl)c1)C[C@H](O)COc1ccc(NS(C)(=O)=O)cc1`, the values for the IC50 in [1] and in [2] were 130 nM and 1400 nM, respectively.
For the compound `CCCCN(CCc1ccc(Cl)c(Cl)c1)C[C@H](O)COc1ccc(NS(C)(=O)=O)cc1`, the figures for the IC50 in [1] and in data set [2] were 421 nM and 4900 nM, respectively. Besides, in data set [3], the half-life was 36 min.
`CCN(CCc1ccc(Cl)c(Cl)c1)C[C@H](O)COc1ccc(NS(C)(=O)=O)cc1`: the values for the IC50 in data set [1] and in data set [2] were 96 nM and 3500 nM, respectively. The compound further showed a half-life in data set [3] of 36 min.
As to `CS(=O)(=O)Nc1ccc(OC[C@@H](O)CN(CCO)CCc2ccc(Cl)c(Cl)c2)cc1`, the outcome in [5] was Active. Further, the IC50 in data set [1] stood at 122 nM. The half-life in data set [3] was 36 min.
`CS(=O)(=O)Nc1ccc(OC[C@@H](O)CN(CCc2ccc(Cl)c(Cl)c2)Cc2ccccc2F)cc1`: the IC50 in data set [1] was 80 nM; in [2], over 10000 nM.
The like results for `CS(=O)(=O)Nc1ccc(OC[C@@H](O)CN(CCc2ccc(Cl)c(Cl)c2)Cc2ccc(F)c(F)c2F)cc1` were, in that order, 51 nM and over 10000 nM.

(Values after ChEMBL document CHEMBL1140127, “Enantiomeric propanolamines as selective N-methyl-D-aspartate 2B receptor antagonists” (J Med Chem, 2008).)
